# Measured values as given in ChEMBL document CHEMBL4229440, “Novel amino acid-substituted diphenylpyrimidine derivatives as potent BTK inhibitors against B cell lymphoma cell lines” (Bioorg Med Chem, 2018).
# Active and inactive are the calls of the source. The calls are words filed in the database; no cut-off is given here.
# Legend:
# NAMALVA [1] = experiment: Antiproliferative activity against human NAMALWA cells after 72 hrs by CCK8 assay; format: functional, cell-based
# Procedure, shortened: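 Cells seeded 3,000/well in RPMI-1640 with 10% FBS at 37 °C, 5% CO2, for 4 h, then exposed to compound for 72 h. Concentrations 1.25 to 40 µM, each in five replicates. Cell number set to give an absorbance of 0.5–1.2 at 450 nm. CCK-8 read-out at 450 nm; IC50 fitted by curve fitting; values are the mean of at least three separate experiments.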
# NAMALVA [2] = experiment: Induction of apoptosis in human NAMALWA cells assessed as early apoptotic cells at 5 uM after 48 hrs by Annexin V-FITC/propidium iodide staining based flow cytometry (reference value: 0%); format: functional
# NAMALVA [3] = experiment: Induction of apoptosis in human NAMALWA cells assessed as late apoptotic cells at 5 uM after 48 hrs by Annexin V-FITC/propidium iodide staining based flow cytometry (reference value: 0%); format: functional
# NAMALVA [4] = experiment: Induction of apoptosis in human NAMALWA cells assessed as necrotic cells at 5 uM after 48 hrs by Annexin V-FITC/propidium iodide staining based flow cytometry (reference value: 4.05%); format: functional
# NAMALVA [5] = experiment: Induction of apoptosis in human NAMALWA cells assessed as morphological changes at 5 uM by acridine orange/ethidium bromide staining based phase contrast microscopic assay; format: functional, cell-based
# Raji [6] = experiment: Antiproliferative activity against human Raji cells after 72 hrs by CCK8 assay; format: functional, cell-based
# [7] = target: T1, Tyrosine-protein kinase JAK3 (Homo sapiens, UniProt P52333); experiment: Inhibition of recombinant human N-terminal GST-tagged JAK3 (781-end residues) expressed in baculovirus infected Sf9 cells using poly (4:1 Glu, Tyr) peptide as substrate after 60 mins by ADP-Glo assay
# T1 sequence (P52333 whole entry): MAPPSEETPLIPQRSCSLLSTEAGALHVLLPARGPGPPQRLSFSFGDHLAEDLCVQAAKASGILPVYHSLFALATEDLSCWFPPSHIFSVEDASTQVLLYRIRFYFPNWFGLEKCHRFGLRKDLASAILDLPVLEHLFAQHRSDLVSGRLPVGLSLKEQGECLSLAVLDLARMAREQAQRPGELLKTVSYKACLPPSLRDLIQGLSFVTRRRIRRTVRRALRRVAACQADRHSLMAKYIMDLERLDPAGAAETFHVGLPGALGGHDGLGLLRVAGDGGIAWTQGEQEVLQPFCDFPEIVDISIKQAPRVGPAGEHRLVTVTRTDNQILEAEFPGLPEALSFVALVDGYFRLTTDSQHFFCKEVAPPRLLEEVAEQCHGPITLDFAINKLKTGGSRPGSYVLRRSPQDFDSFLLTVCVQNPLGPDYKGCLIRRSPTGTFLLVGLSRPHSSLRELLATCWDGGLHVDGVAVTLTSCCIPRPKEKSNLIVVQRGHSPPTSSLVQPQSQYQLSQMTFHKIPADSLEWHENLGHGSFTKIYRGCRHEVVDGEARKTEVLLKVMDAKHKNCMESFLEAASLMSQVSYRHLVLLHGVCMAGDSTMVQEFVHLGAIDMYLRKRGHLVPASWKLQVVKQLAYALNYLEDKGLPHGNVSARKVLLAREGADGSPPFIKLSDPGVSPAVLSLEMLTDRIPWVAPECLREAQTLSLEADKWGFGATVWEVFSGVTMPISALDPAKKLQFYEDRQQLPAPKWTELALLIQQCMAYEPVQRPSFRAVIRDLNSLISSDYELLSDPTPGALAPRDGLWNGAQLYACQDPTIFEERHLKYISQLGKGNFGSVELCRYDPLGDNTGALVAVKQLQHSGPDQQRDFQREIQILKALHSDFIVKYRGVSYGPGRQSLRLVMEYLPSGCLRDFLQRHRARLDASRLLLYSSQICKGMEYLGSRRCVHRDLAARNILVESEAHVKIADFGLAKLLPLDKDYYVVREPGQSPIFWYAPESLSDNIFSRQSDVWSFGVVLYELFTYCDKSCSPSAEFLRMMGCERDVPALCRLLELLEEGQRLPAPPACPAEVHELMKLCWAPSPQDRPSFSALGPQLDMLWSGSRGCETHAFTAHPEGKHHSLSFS
# Procedure, shortened: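 ADP-Glo luminescent kinase assay with commercial JAK3 kinase enzyme system, in 1× kinase buffer, compounds at 0.1–1000 nM. The kinase reaction ran for 60 min at room temperature, followed by ADP-Glo reagent for 40 min to stop the reaction and deplete ATP, then detection reagent for 30 min. Luminescence was read and curves were fitted to give IC50.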
# Ramos = experiment: Antiproliferative activity against human Ramos cells after 72 hrs by CCK8 assay; format: functional, cell-based
# [8] = target: T2, Tyrosine-protein kinase BTK (Homo sapiens, UniProt Q06187); experiment: Inhibition of full length recombinant human N-terminal His-tagged BTK expressed in baculovirus infected Sf9 cells using poly (4:1 Glu, Tyr) peptide as substrate after 60 mins by ADP-Glo assay
# T2 sequence (Q06187 whole entry): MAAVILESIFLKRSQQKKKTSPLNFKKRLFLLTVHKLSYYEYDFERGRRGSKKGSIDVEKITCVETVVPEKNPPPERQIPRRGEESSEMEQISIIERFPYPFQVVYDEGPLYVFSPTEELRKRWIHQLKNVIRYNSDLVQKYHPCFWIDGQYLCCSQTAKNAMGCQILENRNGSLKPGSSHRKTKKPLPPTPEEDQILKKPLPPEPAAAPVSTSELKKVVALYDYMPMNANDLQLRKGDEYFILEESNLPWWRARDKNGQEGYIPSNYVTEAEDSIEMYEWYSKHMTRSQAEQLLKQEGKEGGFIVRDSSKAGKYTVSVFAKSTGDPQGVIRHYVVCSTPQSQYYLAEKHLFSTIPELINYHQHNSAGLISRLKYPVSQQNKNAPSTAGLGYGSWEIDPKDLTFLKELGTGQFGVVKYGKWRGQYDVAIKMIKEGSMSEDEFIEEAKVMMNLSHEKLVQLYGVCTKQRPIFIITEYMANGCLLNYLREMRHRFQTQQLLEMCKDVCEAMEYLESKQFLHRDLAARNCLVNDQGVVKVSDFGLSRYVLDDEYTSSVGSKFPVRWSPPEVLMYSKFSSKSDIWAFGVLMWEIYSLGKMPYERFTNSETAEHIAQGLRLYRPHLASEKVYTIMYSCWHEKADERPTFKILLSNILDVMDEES
# [9] = target: Epidermal growth factor receptor (Homo sapiens, UniProt P00533, T790M); experiment: Inhibition of recombinant human N-terminal GST-tagged EGFR T790M mutant (695-end residues) expressed in baculovirus infected Sf9 cells using poly (4:1 Glu, Tyr) peptide as substrate after 60 mins by ADP-Glo assay
# Chain of Epidermal growth factor receptor (P00533 25-1210 T790M limits assumed): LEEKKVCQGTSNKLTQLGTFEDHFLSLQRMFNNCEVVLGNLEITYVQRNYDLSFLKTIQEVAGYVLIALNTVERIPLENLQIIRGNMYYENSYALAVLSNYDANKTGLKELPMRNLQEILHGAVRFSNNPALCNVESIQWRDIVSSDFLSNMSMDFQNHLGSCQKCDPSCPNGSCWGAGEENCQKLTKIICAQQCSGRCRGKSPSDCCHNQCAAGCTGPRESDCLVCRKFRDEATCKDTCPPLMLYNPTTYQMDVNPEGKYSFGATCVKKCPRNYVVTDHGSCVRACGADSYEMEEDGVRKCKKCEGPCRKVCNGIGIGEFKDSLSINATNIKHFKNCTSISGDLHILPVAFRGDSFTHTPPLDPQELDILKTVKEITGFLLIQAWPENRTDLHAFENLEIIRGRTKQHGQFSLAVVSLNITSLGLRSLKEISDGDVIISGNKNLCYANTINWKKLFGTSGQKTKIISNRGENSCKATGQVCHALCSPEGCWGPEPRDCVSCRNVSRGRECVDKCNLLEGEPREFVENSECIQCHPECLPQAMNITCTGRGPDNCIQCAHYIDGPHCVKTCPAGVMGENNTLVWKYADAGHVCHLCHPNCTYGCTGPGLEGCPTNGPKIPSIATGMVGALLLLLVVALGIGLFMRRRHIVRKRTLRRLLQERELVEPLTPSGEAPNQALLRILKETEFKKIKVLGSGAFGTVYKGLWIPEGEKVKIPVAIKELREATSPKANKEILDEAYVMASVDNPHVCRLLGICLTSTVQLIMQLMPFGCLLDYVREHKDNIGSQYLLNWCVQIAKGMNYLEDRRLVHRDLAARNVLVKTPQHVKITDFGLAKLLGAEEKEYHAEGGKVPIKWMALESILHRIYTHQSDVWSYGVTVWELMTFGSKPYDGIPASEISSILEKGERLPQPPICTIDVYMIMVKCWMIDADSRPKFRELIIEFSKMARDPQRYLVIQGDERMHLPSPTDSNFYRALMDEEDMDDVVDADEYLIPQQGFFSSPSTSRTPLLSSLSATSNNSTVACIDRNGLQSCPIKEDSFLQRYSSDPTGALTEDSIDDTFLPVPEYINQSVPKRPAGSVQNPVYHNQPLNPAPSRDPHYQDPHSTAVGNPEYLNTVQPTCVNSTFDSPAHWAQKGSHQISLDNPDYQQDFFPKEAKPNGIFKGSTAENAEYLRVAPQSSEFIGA
# Procedure, shortened: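 ADP-Glo luminescent kinase assay in 1× kinase buffer with compounds at 0.1 to 1000 nM. The kinase reaction ran 60 min at room temperature, then ADP-Glo reagent stopped it and depleted ATP (40 min, RT). Detection reagent converted ADP to ATP for luciferase read-out (30 min, RT). IC50 came from curve fitting.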
# NAMALVA [10] = experiment: Induction of apoptosis in human NAMALWA cells assessed as late apoptotic cells at 2 uM after 48 hrs by Annexin V-FITC/propidium iodide staining based flow cytometry (reference value: 0%); format: functional
# Raji [11] = experiment: Potency index, ratio of ibrutinib IC50 to compound IC50 for antiproliferative activity against human Raji cells; format: functional
# NAMALVA [12] = experiment: Induction of apoptosis in human NAMALWA cells assessed as late apoptotic cells at 1 uM after 48 hrs by Annexin V-FITC/propidium iodide staining based flow cytometry (reference value: 0%); format: functional
# NAMALVA [13] = experiment: Induction of apoptosis in human NAMALWA cells assessed as necrotic cells at 1 uM after 48 hrs by Annexin V-FITC/propidium iodide staining based flow cytometry (reference value: 4.05%); format: functional
# [14] = target: T2, Tyrosine-protein kinase BTK; experiment: Inhibition of BTK phosphorylation in human NAMALWA cells after 48 hrs by Western blot method; format: cell-based
# Procedure, shortened: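 NAMALWA cells were treated at 1, 5 and 10 µM for 48 h and lysed; lysates were cleared at 14,000 g for 15 min at 4 °C. 50 µg protein was resolved on 8–12% SDS-PAGE and transferred to PVDF. The membrane was blocked in 5% skim milk for 2 h at room temperature, then probed overnight at 4 °C for BTK and p-BTK. Detection was by ECL.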
# PBMC = experiment: Cytotoxicity against human PBMC assessed as morphological changes at 5 to 20 uM after 24 hrs by acridine orange/ethidium bromide staining based phase contrast microscopic method; format: cell-based
# Procedure, shortened: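 PBMC were isolated from a healthy adult 's venous blood (ACD anticoagulant) by Lymphoprep density separation, washed in PBS and seeded at 200,000–250,000 cells/well. Treated in RPMI-1640 with 10% FBS at 37 °C, 5% CO2, for 24 h, with five replicates per concentration. Morphology was checked by phase-contrast microscopy and AO/EB staining; live cells were counted manually in a counting chamber.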
# NAMALVA [15] = experiment: Potency index, ratio of ibrutinib IC50 to compound IC50 for antiproliferative activity against human NAMALWA cells; format: functional
# NAMALVA [16] = experiment: Induction of apoptosis in human NAMALWA cells assessed as early apoptotic cells at 2 uM after 48 hrs by Annexin V-FITC/propidium iodide staining based flow cytometry (reference value: 0%); format: functional
# NAMALVA [17] = experiment: Induction of apoptosis in human NAMALWA cells assessed as early apoptotic cells at 1 uM after 48 hrs by Annexin V-FITC/propidium iodide staining based flow cytometry (reference value: 0%); format: functional
# NAMALVA [18] = experiment: Induction of apoptosis in human NAMALWA cells assessed as necrotic cells at 2 uM after 48 hrs by Annexin V-FITC/propidium iodide staining based flow cytometry (reference value: 4.05%); format: functional
Structure (SMILES),IC50 (NAMALVA [1]) [µM],Activity (NAMALVA [2]) [%],Activity (NAMALVA [3]) [%],Activity (NAMALVA [4]) [%],Activity (NAMALVA [5]),IC50 (Raji [6]) [µM],IC50 [7] [µM],IC50 (Ramos) [µM],IC50 [8] [µM],IC50 [9] [µM],Activity (NAMALVA [10]) [%],Ratio IC50 (Raji [11]),Activity (NAMALVA [12]) [%],Activity (NAMALVA [13]) [%],inhibition [14],Activity (PBMC),Ratio IC50 (NAMALVA [15]),Activity (NAMALVA [16]) [%],Activity (NAMALVA [17]) [%],Activity (NAMALVA [18]) [%]
C=CC(=O)N1CCC[C@@H](n2nc(-c3ccc(Oc4ccccc4)cc3)c3c(N)ncnc32)C1 [IBRUTINIB],19.6,4.06,5.75,0.73,Active,–,–,–,–,–,–,–,–,–,–,–,–,–,–,–
C=CC(=O)Nc1cccc(Nc2nc(Nc3ccc(OCC(=O)NCC(=O)O)cc3)ncc2Cl)c1,> 40,–,–,–,–,> 40,> 0.5,> 40,0.0112,> 0.1,–,–,–,–,–,–,–,–,–,–
C=CC(=O)Nc1cccc(Nc2nc(Nc3ccc(OCC(=O)NCC(=O)OC)cc3)ncc2Cl)c1,16.9,–,–,–,–,18,0.496,20.9,0.0065,> 0.1,–,–,–,–,–,–,–,–,–,–
C=CC(=O)Nc1cccc(Nc2nc(Nc3ccc(OCC(=O)NC(C)C(=O)OC)cc3)ncc2Cl)c1 (stereo not drawn),29.3,–,–,–,–,25.2,> 0.5,40.8,0.0087,> 0.1,–,–,–,–,–,–,–,–,–,–
C=CC(=O)Nc1cccc(Nc2nc(Nc3ccc(OCC(=O)N4CCCC4C(=O)OC)cc3)ncc2Cl)c1 (stereo not drawn),4.8,8.75,13.33,1.67,Active,6.7,0.196,19.7,0.0087,> 0.1,7.43,3,5.83,0.92,Dose-dependent effect,Non-Toxic,4,6.96,4.94,0.82
